Laboratory results published in ChEMBL document CHEMBL1275389, “In vivo characterization of a dual adenosine A2A/A1 receptor antagonist in animal models of Parkinson's disease” (J Med Chem, 2010).
Activity calls are given as the source filed them. The rule behind the calls is not given here.

Key:
[1] = system: Mus musculus; test: Reversal of haloperidol-induced catalepsy in BALB/c mouse at 3 mg/kg, po administered 30 mins after haloperidol challenge measured for 60 seconds after 4 hrs; assay type: functional, organism-based; parameters: dose 3 mg/kg
Summary of the method: (§1)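 Fasted male BALB/c mice received haloperidol (1 mg/kg sc) and were then dosed orally with test compound (0, 1, 3 mg/kg in 0.5% methylcellulose), reference A2A antagonist (5 mg/kg) or vehicle. Bar catalepsy (max 60 s) was measured repeatedly at 15 min, 1 h, 2 h and 4 h after dosing. Mean ± SEM, n = 12; Dunnett's test.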

[2] = system: Mus musculus; test: Reversal of haloperidol-induced catalepsy in BALB/c mouse at 1 mg/kg, po administered 30 mins after haloperidol challenge measured for 60 seconds after 4 hrs; assay type: functional, organism-based; parameters: dose 1 mg/kg; summary of the method: as §1
[3] = system: Mus musculus; test: Reversal of haloperidol-induced catalepsy in po dosed BALB/c mouse administered 30 mins after haloperidol challenge measured for 60 seconds after 1 hr; assay type: functional
Summary of the method: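 Fasted male BALB/c mice (18-23 g) received haloperidol 1 mg/kg sc (in 0.3% tartaric acid/0.9% saline). Test compound was given orally in 0.5% methylcellulose (0.01-10 mg/kg) 30 min later. L-DOPA 300 mg/kg plus carbidopa 75 mg/kg served as positive control. Groups were randomized and testing was blind. At 1 h, forepaws were placed on a bar 3.5 cm high and time on the bar was recorded (max 60 s). n = 9-11; Dunnett's test.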

[4] = system: Callithrix jacchus; test: Toxicity in Callithrix jacchus assessed as induction of dyskinesia at 12 mg/kg, po measured for 10 mins every 30 mins […]; assay type: organism-based; parameters: dose 12 mg/kg, route oral; conditions: marmoset, in vivo
Summary of the method: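 MPTP-treated marmosets received vehicle, L-DOPA (12 mg/kg po) or oral test compound (0.1, 1.0, 10, 50 mg/kg). Dyskinesias (involuntary movements) were scored out to 4 h. Eight animals per group. Analysis used a Friedman test followed by Dunn's comparison.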

[5] = system: Callithrix jacchus; test: Inhibition of MPTP-induced motor disabilities in Callithrix jacchus at 12 mg/kg, po measured every 5 mins […]; assay type: functional, organism-based; parameters: dose 12 mg/kg
Summary of the method: (§2)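 MPTP-treated marmosets were dosed orally with vehicle, L-DOPA (12 mg/kg) or test compound (0.1/0.3, 1.0, 10, 50 mg/kg). Parkinsonian motor disability was scored out to 6 h. Eight animals per group. Analysis used a Friedman nonparametric repeated-measures ANOVA with Dunn's test.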

[6] = Half life in Sprague-Dawley rat at 10 mg/kg, po; assay type: ADME, organism-based; parameters: dose 10 mg/kg, route oral; conditions: in vivo
Summary of the method: (§3)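 Fasted male Sprague-Dawley rats received one oral dose of 10 mg/kg as a solution in 0.5% methylcellulose. For bioavailability, a separate iv dose of 2 mg/kg was given in 10% solutol. Discrete blood samples were taken by orbital sinus puncture from 3–4 rats per time point. Plasma was acetonitrile-precipitated and measured by LC-MS/MS (LOQ 0.7-2 ng/mL). Parameters came from noncompartmental analysis.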

[7] = target: T1, Adenosine receptor A1 (Homo sapiens, UniProt P30542); test: Antagonist activity at adenosine A1 receptor; assay type: functional
T1 sequence (P30542 whole entry): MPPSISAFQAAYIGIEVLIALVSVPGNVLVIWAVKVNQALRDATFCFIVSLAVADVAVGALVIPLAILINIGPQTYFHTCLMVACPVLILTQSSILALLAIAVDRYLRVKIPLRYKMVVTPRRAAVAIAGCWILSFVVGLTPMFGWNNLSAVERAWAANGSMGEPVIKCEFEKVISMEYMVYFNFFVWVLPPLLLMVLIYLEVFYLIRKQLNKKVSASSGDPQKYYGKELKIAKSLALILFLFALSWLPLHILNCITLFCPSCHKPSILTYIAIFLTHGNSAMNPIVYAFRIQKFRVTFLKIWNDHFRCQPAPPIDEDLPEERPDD

[8] = Cmax in BALB/c mouse plasma at 10 mg/kg, po; assay type: ADME, organism-based; parameters: dose 10 mg/kg, route oral
Summary of the method: (§4)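 Fasted male BALB/c mice received one oral dose of 10 mg/kg as a solution in 0.5% methylcellulose. For bioavailability, a separate iv dose of 2 mg/kg was given in 10% solutol. Discrete blood samples were taken by cardiac puncture from 3–4 animals per time point. Plasma was acetonitrile-precipitated and measured by LC-MS/MS (LOQ 0.7-2 ng/mL). Parameters came from noncompartmental analysis.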

[9] = Ratio of drug level in brain to plasma in Sprague-Dawley rat at 10 mg/kg, po; assay type: ADME, organism-based; parameters: dose 10 mg/kg, route oral
Summary of the method: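 Fasted male Sprague-Dawley rats were given 10 mg/kg orally as a solution in 0.5% methylcellulose. At each time point four rats were euthanized for blood, plasma and brain. Brain was homogenized in methanol, and the extract was dried and reconstituted in mobile phase. Plasma was precipitated with acetonitrile. Both were quantified by LC-MS/MS.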

[10] = system: Callithrix jacchus; test: Inhibition of MPTP-induced motor disabilities in Callithrix jacchus at 50 mg/kg, po measured every 5 mins for 6 hrs; assay type: functional, organism-based; parameters: dose 50 mg/kg; summary of the method: as §2
[11] = Cmax in Sprague-Dawley rat brain at 10 mg/kg, po; assay type: ADME, organism-based; parameters: dose 10 mg/kg, route oral
Summary of the method: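 Tissue distribution study: fasted male Sprague-Dawley rats were given 10 mg/kg orally in 0.5% methylcellulose. Four rats per time point were euthanized to collect brain. Brains were weighed, homogenized in methanol, and the extract evaporated and reconstituted in mobile phase for LC-MS/MS.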

[12] = Half life in cynomolgus monkey at 10 mg/kg, po; assay type: ADME, organism-based, Macaca fascicularis; parameters: dose 10 mg/kg, route oral; conditions: in vivo
Summary of the method: (§5)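 Fasted male and female cynomolgus monkeys received one oral dose of 10 mg/kg as a solution in 0.5% methylcellulose. For bioavailability, a separate iv dose of 1 mg/kg was given in 10% solutol. Serial blood was drawn by venipuncture. Plasma was acetonitrile-precipitated and measured by LC-MS/MS (LOQ 0.7-2 ng/mL). Noncompartmental analysis was applied to individual plasma concentrations.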

[13] = Cmax in Sprague-Dawley rat plasma at 10 mg/kg, po; assay type: ADME, organism-based; parameters: dose 10 mg/kg, route oral; summary of the method: as §3
[14] = Oral bioavailability in Sprague-Dawley rat at 10 mg/kg; assay type: ADME, organism-based; conditions: in vivo; summary of the method: as §3
[15] = system: Mus musculus; test: Reversal of reserpine-induced akinesia in CF1 mouse at 1 mg/kg, po administered 18 hrs before reserpine challenge measured for 30 mins after 60 mins; assay type: functional, organism-based; parameters: dose 1 mg/kg; conditions: in the assay text read “18 hrs after reserpine challenge” for “18 hrs before reserpine challenge”
Summary of the method: (§6)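 Mice were pretreated with reserpine (0.6 mg/kg sc) 18 h before testing. They were dosed orally with test compound (0.10, 1.0, 10.0, 30.0 mg/kg) or vehicle. Locomotion was recorded 60 min after dosing as total distance traveled (cm) over a 30 min period. Mean ± SEM, n = 10-12 per group; Hochberg test versus reserpine + vehicle.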

[16] = target: Adenosine receptor A2a (Homo sapiens, UniProt P29274); test: Antagonist activity at adenosine A2A receptor; assay type: functional
[17] = system: Callithrix jacchus; test: Inhibition of MPTP-induced motor disabilities in Callithrix jacchus at 1 mg/kg, po measured every 5 mins […]; assay type: functional, organism-based; parameters: dose 1 mg/kg; summary of the method: as §2
[18] = system: Mus musculus; test: Reversal of reserpine-induced akinesia in CF1 mouse at 10 mg/kg, po administered 18 hrs before reserpine challenge measured for 30 mins after 60 mins; assay type: functional, organism-based; parameters: dose 10 mg/kg; conditions: in the assay text read “18 hrs after reserpine challenge” for “18 hrs before reserpine challenge”; summary of the method: as §6
[19] = system: Rattus norvegicus; test: Reversal of haloperidol-induced catalepsy in po dosed Sprague-Dawley rat administered 30 mins after haloperidol challenge measured for 180 seconds after 1 hr; assay type: functional
Summary of the method: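 Sprague-Dawley rats received haloperidol (1 mg/kg sc). Oral test compound (0.01-30.0 mg/kg), L-DOPA/carbidopa (200:50 mg/kg) or vehicle followed, as in the mouse protocol. Time to descend from the bar was recorded (max 180 s). Mean ± SEM, n = 10-16 rats per group.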

[20] = Oral bioavailability in BALB/c mouse at 10 mg/kg; assay type: ADME, organism-based; conditions: in vivo; summary of the method: as §4
[21] = system: Rattus norvegicus; test: Potentiation of L-dopa-induced rotational behavior in unilaterally 6-hydroxydopamine-lesioned po dosed Sprague-Dawley rat pretreated 30 mins before L-dopa challenge measured for 120 mins in presence of carbidopa; assay type: functional, organism-based
Summary of the method: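 6-OHDA (12 μg) was microinjected unilaterally into the medial forebrain bundle. Six weeks later rats got L-DOPA (10 mg/kg po, with carbidopa 2.5 mg/kg sc) alone or together with oral test compound (0.1, 1.0, 3.0, 10 mg/kg). Contralateral 360° turns were counted by an optical sensor during the 2 h before and after L-DOPA. Mean ± SEM, n = 16 rats; Tukey's test versus L-DOPA + vehicle.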

[22] = Oral bioavailability in cynomolgus monkey at 10 mg/kg; assay type: ADME, organism-based, Macaca fascicularis; conditions: in vivo; summary of the method: as §5
[23] = system: Rattus norvegicus; test: Reversal of haloperidol-induced catalepsy in Sprague-Dawley rat at 1 mg/kg, po administered 30 mins after haloperidol challenge measured for 180 seconds after 4 hrs; assay type: functional, organism-based; parameters: dose 1 mg/kg
Summary of the method: (§7)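 Haloperidol-treated rats (1 mg/kg sc) were dosed orally with test compound (0, 1, 10 mg/kg) or L-DOPA 200 mg/kg plus benserazide 50 mg/kg. Time to descend from the bar (max 180 s) was measured at 15 min, 1 h, 2 h and 4 h after dosing. n = 10 rats; Dunnett's test versus haloperidol + vehicle.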

[24] = Half life in BALB/c mouse at 10 mg/kg, po; assay type: ADME, organism-based; parameters: dose 10 mg/kg, route oral; conditions: in vivo; summary of the method: as §4
[25] = system: Rattus norvegicus; test: Inhibition of 6-hydroxydopamine-induced rotational behavior in Sprague-Dawley rat at 0.1 to 10 mg/kg, po measured for 120 mins; assay type: functional; conditions: 2 h, dose mg/kg 0.1-10, read-out: MED
Summary of the method: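 Rats received 6-OHDA (12 μg) unilaterally into the medial forebrain bundle. Six weeks later they were dosed orally with test compound alone (0.1, 1.0, 3.0, 10 mg/kg). Rotation was tracked by an optical sensor tethered to an automated system, with one count per 360° turn. Readout was mean ± SEM total contralateral rotations over 2 h, n = 16 per group.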

[26] = system: Rattus norvegicus; test: Reversal of haloperidol-induced catalepsy in Sprague-Dawley rat at 10 mg/kg, po administered 30 mins after haloperidol challenge measured for 180 seconds after 4 hrs; assay type: functional, organism-based; parameters: dose 10 mg/kg; summary of the method: as §7
[27] = Cmax in cynomolgus monkey plasma at 10 mg/kg, po; assay type: ADME, organism-based, Macaca fascicularis; parameters: dose 10 mg/kg, route oral; summary of the method: as §5
[28] = system: Mus musculus; test: Reversal of reserpine-induced akinesia in po dosed CF1 mouse administered 18 hrs after reserpine challenge measured for 30 mins after 60 mins; conditions: read-out: MED
[29] = system: Callithrix jacchus; test: Inhibition of MPTP-induced motor disabilities in Callithrix jacchus at 10 mg/kg, po measured every 5 mins for 6 hrs; assay type: functional, organism-based; parameters: dose 10 mg/kg; summary of the method: as §2
[30] = system: Mus musculus; test: Reversal of reserpine-induced akinesia in CF1 mouse at 30 mg/kg, po administered 18 hrs after reserpine challenge measured for 30 mins after 60 mins

Sequence of Adenosine receptor A2a (P29274 whole entry): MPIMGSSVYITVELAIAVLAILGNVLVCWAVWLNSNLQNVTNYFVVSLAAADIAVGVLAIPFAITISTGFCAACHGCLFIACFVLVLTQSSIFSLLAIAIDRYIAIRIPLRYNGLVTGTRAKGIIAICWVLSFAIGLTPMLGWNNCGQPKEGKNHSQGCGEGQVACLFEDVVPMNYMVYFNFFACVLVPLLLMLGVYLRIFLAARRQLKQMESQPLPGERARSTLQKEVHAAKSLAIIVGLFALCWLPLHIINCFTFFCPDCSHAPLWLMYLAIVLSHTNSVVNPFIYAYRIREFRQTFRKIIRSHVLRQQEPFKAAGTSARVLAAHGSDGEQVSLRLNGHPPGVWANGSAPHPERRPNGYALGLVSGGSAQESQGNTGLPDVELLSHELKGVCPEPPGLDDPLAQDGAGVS

CCn1c(=O)c2c(nc(/C=C/c3ccc(OC)c(OC)c3)n2C)n(CC)c1=O [ISTRADEFYLLINE]
Activity [1]: Active | Activity [2]: Active | MRC [3]: 1 mg/kg | ED50 ([3]; Mus musculus, BALB/c, po): 0.14 mg/kg

N[C@@H](Cc1ccc(O)c(O)c1)C(=O)O [LEVODOPA]
Activity [4]: Toxic | inhibition [5]: Active

Cl.Cl.Nc1nc(-c2ccccc2)c2c(n1)-c1cc(CN3CCCC3)ccc1C2=O
half-life [6]: 1.6 h | Ki [7]: 0.017 µM | Cmax [8]: 655 nM | Kp [9]: 3 | Activity [10]: Active | Cmax [11]: 3550 nM | half-life [12]: 3.2 h | Cmax [13]: 1260 nM | bioavailability [14]: 64% | Activity [15]: Active | Ki [16]: 0.0041 µM | Activity [17]: Active | Activity [1]: Active | Activity [18]: Active | Activity [19]: Dose-dependent effect | ED50 [19]: 0.48 mg/kg | minimal effective dose ([19]; read-out: MED): 1 mg/kg | bioavailability [20]: 100% | Activity [21]: Dose-dependent effect | bioavailability [22]: 39% | Activity [2]: Active | Activity [23]: Active | half-life [24]: 0.8 h | minimal effective dose [25]: 1 mg/kg | Activity [26]: Active | Cmax [27]: 626 nM | minimal effective dose [28]: 1 mg/kg | Activity [29]: Active | Activity [3]: Dose-dependent effect | ED50 ([3]; Mus musculus, BALB/c, po): 0.17 mg/kg | minimal effective dose ([3]; Mus musculus, BALB/c, po, read-out: MED): 1 mg/kg | Activity [30]: Active
